# Source: ChEMBL document CHEMBL4706611, “Selective targeting of the αC and DFG-out pocket in p38 MAPK” (Eur J Med Chem, 2020)
# Assay: Metabolic stability in human liver microsomes assessed as compound remaining preincubated for 5 mins in presence of NADPH regeneration system followed by HLM addition measured after 240 mins by LC-MS analysis
# Type: ADME, Microsome
# Conditions: read-out: Stabilty
# Procedure, shortened: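 Compounds were incubated with human liver microsomes and sampled at 0, 10, 20, 30, 60, 120, 180 and 240 min. Degradation and metabolite formation were followed by LC-MS, ESI(+). Run in triplicate; mean with standard deviation reported.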
row,remaining at 4 h,Compound
1,66.9%,NC(=O)[C@H](CCC1CCCCC1)NC(=O)c1ccc(CNC(=O)c2cnn(-c3ccccc3)c2N)cc1
2,83.5%,Nc1c(C(=O)NCc2ccc(C(=O)N[C@@H](CCC3CCCCC3)C(=O)Nc3ccc(F)cc3)cc2)cnn1-c1ccccc1
3,99.5%,Nc1c(C(=O)NCc2ccc(C(=O)N[C@@H](CCC3CCCCC3)C(=O)NCc3ccncc3)cc2)cnn1-c1ccccc1
4,64%,CCNC(=O)[C@H](CCC1CCCCC1)NC(=O)c1ccc(CNC(=O)c2cnn(-c3ccccc3)c2N)cc1
